Test results: ChEMBL document CHEMBL1156597, “Structure-activity relationship of kahalalide F synthetic analogues” (J Med Chem, 2008)

Experiments:
DU-145 = assay: Cytotoxicity against human DU145 cells after 48 hrs by SRB assay; format: functional, cell-based; conditions: Homo sapiens, DU-145, 48 h; for GI50: read-out: GI50; for CC50: read-out: LC50 (the source's name)
In short: (§1)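 Cells grown in RPMI 1640 with 10% FBS and penicillin/streptomycin at 37 °C and 5% CO₂, trypsinized, then seeded at 5 × 10³/well. After 18 h drug-free attachment, samples in DMSO/EtOH/PBS (0.5:0.5:99) were added for 48 h continuous exposure. Cells were fixed with cold TCA (1 h, 4 °C) and stained with SRB (10 min). Tris-solubilized stain read at 490 nm. Triplicate wells, mean ± SD; GI₅₀ derived.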

LNCaP = assay: Cytotoxicity against human LNcaP cells after 48 hrs by SRB assay; format: functional; conditions: for CC50: read-out: LC50 (the source's name); in short: as §1
[1] = Cytotoxicity against human IGROV cells after 48 hrs by SRB assay; format: functional; conditions: for CC50: read-out: LC50 (the source's name); in short: as §1
[2] = Cytotoxicity against human IGROV-ET cells after 48 hrs by SRB assay; format: functional; conditions: for CC50: read-out: LC50 (the source's name); in short: as §1
SK-BR-3 = assay: Cytotoxicity against human SKBR3 cells after 48 hrs by SRB assay; format: functional; conditions: SK-BR-3, 48 h, read-out: LC50 (the source's name); in short: as §1
SK-MEL-28 = assay: Cytotoxicity against human SK-MEL-28 cells after 48 hrs by SRB assay; format: functional, cell-based; conditions: Homo sapiens, SK-MEL-28, 48 h; for CC50: read-out: LC50 (the source's name); in short: as §1
A549 = assay: Cytotoxicity against human A549 cells after 48 hrs by SRB assay; format: functional, cell-based; conditions: Homo sapiens, A549, 48 h; in short: as §1
K562 = assay: Cytotoxicity against human K562 cells after 48 hrs by SRB assay; format: functional; conditions: K562, 48 h; for CC50: read-out: LC50 (the source's name); in short: as §1
PANC-1 = assay: Cytotoxicity against human PANC1 cells after 48 hrs by SRB assay; format: functional; conditions: PANC-1, 48 h; for CC50: read-out: LC50 (the source's name); in short: as §1
HT-29 = assay: Cytotoxicity against human HT29 cells after 48 hrs by SRB assay; format: functional, cell-based; conditions: Homo sapiens, HT-29, 48 h; read-out: LC50 (the source's name); in short: as §1
LoVo [3] = assay: Cytotoxicity against human LoVo cells after 48 hrs by SRB assay; format: functional; conditions: for CC50: read-out: LC50 (the source's name)
LoVo [4] = assay: Cytotoxicity against human doxorubicin resistant LoVo cells after 48 hrs by SRB assay; format: functional; conditions: for CC50: read-out: LC50 (the source's name); in short: as §1
HeLa = assay: Cytotoxicity against human HeLa cells after 48 hrs by SRB assay; format: functional; conditions: for CC50: read-out: LC50 (the source's name); in short: as §1
[5] = Cytotoxicity against human HeLa-APL cells after 48 hrs by SRB assay; format: functional; in short: as §1

Structure (SMILES) | TGI (DU-145) [nM] | GI50 (DU-145) [nM] | CC50 (DU-145) [nM] | GI50 (LNCaP) [nM] | TGI (LNCaP) [nM] | CC50 (LNCaP) [nM] | CC50 [1] [nM] | GI50 [2] [nM] | GI50 ([2]; read-out: GI50) [nM] | CC50 [2] [nM] | CC50 (SK-BR-3) [nM] | CC50 (SK-MEL-28) [nM] | LC50 (A549) [nM] | GI50 (A549; read-out: GI50) [nM] | CC50 (K562) [nM] | CC50 (PANC-1) [nM] | CC50 (HT-29) [nM] | CC50 (LoVo [3]) [nM] | CC50 (LoVo [4]) [nM] | GI50 (HeLa) [nM] | further results
C/C=C1\NC(=O)[C@H](Cc2ccccc2)NC(=O)[C@@H](C(C)C)NC(=O)[C@@H]([C@H](C)CC)NC(=O)[C@H](NC(=O)[C@H](NC(=O)[C@H](CCCN)NC(=O)[C@H]2CCCN2C(=O)[C@H](NC(=O)[C@@H](NC(=O)[C@H](C)NC(=O)[C@H](NC(=O)CCCC(C)C)C(C)C)C(C)C)C(C)C)[C@H](C)CC)[C@H](C)OC(=O)[C@H](C(C)C)NC1=O | 1250 | 1420 | 1100 | 1380 | 1160 | 967 | 503 | 808 | 1230 | 561 | 371 | 1150 | 4930 | 641 | 1970 | 1810 | 437 | 338 | 306 | 1270 | TGI (SK-MEL-28): 1190 nM; GI50 (SK-MEL-28; read-out: GI50): 1240 nM; GI50 (A549): 585 nM; GI50 (K562): 822 nM; TGI (K562): 1610 nM; GI50 (PANC-1): 1160 nM; TGI (PANC-1): 1420 nM; GI50 (LoVo [3]): 2050 nM; TGI (LoVo [3]): 2070 nM; GI50 (LoVo [4]): 1080 nM; TGI (LoVo [4]): 1190 nM; TGI (HeLa): 1120 nM; CC50 (HeLa): 998 nM; GI50 [5]: 1280 nM; LC50 (concentration giving 50% net cell kill) [5]: 873 nM; TGI [5]: 1060 nM
C/C=C1\NC(=O)[C@H](Cc2ccccc2)NC(=O)[C@@H](C(C)C)NC(=O)[C@@H]([C@H](C)CC)NC(=O)[C@H](NC(=O)[C@H](NC(=O)[C@H](CCCN)NC(=O)[C@H]2CCCN2C(=O)[C@H](NC(=O)[C@@H](NC(=O)[C@H](CCC(=O)O)NC(=O)[C@H](NC(=O)CCCC(C)C)C(C)C)C(C)C)C(C)C)[C@H](C)CC)[C@H](C)OC(=O)[C@H](C(C)C)NC1=O | 2630 | 2480 | 1370 | 1070 | 949 | 838 | 483 | 849 | 1130 | 639 | 356 | 1470 | 7080 | 1630 | 1960 | 1740 | 422 | 292 | 294 | 2550 | GI50 [1]: 498 nM; GI50 ([1]; read-out: GI50): 857 nM; TGI (A549): 1450 nM; TGI (HeLa): 2500 nM; CC50 (HeLa): 1100 nM; GI50 [5]: 2060 nM; LC50 (concentration giving 50% net cell kill) [5]: 956 nM; TGI [5]: 1890 nM
